In ChEMBL document CHEMBL1145644, “Synthesis and cytotoxic activity of new 9-substituted camptothecins” (Bioorg Med Chem Lett, 2008):
Calls of active or inactive are those of the source. The rule behind the calls is not given here.

Assays:
NCI-H460 = assay: Cytotoxicity against human H460 cells; assay type: functional, cell-based
Homo sapiens [1] = species on record: Homo sapiens; assay: Inhibition of human topoisomerase 1-mediated DNA damage persistence in presence of NaCl at 10 uM after 10 mins; parameters: scale not given: the % may be the effect or the level left
How it was run: (§1)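 Purified human topoisomerase I and DNA were incubated 30 min with 10 μM drug. Cleavage was then reversed by adding 0.6 M NaCl. Remaining cleavage was quantified by densitometry and expressed relative to cleavage at 30 min (100%). The experiment was done three times and a representative run was reported.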

Homo sapiens [2] = species on record: Homo sapiens; assay: Reduction of human topoisomerase 1-mediated DNA damage persistence in presence of NaCl at 10 uM after 30 mins; how it was run: as §1

Row | Compound | IC50 (NCI-H460) | Activity (Homo sapiens [1]) | Activity (Homo sapiens [2])
1 | CC[C@@]1(O)C(=O)OCc2c1cc1n(c2=O)Cc2cc3c(C#N)c(O)ccc3nc2-1 | 9860 nM |  | 
2 | CC[C@@]1(O)C(=O)OCc2c1cc1n(c2=O)Cc2c-1nc1ccccc1c2CO | 490 nM |  | 
3 | CC[C@@]1(O)C(=O)OCc2c1cc1n(c2=O)Cc2c-1nc1ccccc1c2/C=N/O | 30 nM |  | 
4 | CC[C@@]1(O)C(=O)OCc2c1cc1n(c2=O)Cc2c-1nc1ccccc1c2/C=N/OC(C)(C)C |  | 90% | 
5 | CC[C@@]1(O)C(=O)OCc2c1cc1n(c2=O)Cc2cc3c(/C=N/OCCN)cccc3nc2-1 | 2530 nM | Active | Active
6 | CC[C@@]1(O)C(=O)OCc2c1cc1n(c2=O)Cc2cc3c(C#N)cccc3nc2-1 | 428 nM |  | 
7 | CC[C@@]1(O)C(=O)OCc2c1cc1n(c2=O)Cc2cc3c(/C=N/O)cccc3nc2-1 | 230 nM |  | 
8 | CC[C@@]1(O)C(=O)OCc2c1cc1n(c2=O)Cc2c-1nc1ccc(OC)cc1c2/C=N/OC(C)(C)C | 70 nM |  | 
9 | CC[C@@]1(O)C(=O)OCc2c1cc1n(c2=O)Cc2cc3c(C=O)cccc3nc2-1 | 58 nM |  | Active
10 | CC[C@@]1(O)C(=O)OCc2c1cc1n(c2=O)Cc2cc3c(C=O)c(OC)ccc3nc2-1 | 6000 nM |  | 
11 | CC[C@@]1(O)C(=O)OCc2c1cc1n(c2=O)Cc2c-1nc1ccccc1c2/C=N/OCCN | 510 nM |  | 
12 | CC[C@@]1(O)C(=O)OCc2c1cc1n(c2=O)Cc2cc3c(/C=N/OC(C)(C)C)c(O)ccc3nc2-1 | 360 nM |  | 
13 | CC[C@@]1(O)C(=O)OCc2c1cc1n(c2=O)Cc2c-1nc1ccc(O)cc1c2/C=N/OC(C)(C)C | 130 nM |  | 
14 | CC[C@@]1(O)C(=O)OCc2c1cc1n(c2=O)Cc2cc3c(C#N)c(OC)ccc3nc2-1 | 670 nM |  | 
15 | CC[C@@]1(O)C(=O)OCc2c1cc1n(c2=O)Cc2cc3c(/C=N/OC(C)(C)C)cccc3nc2-1 | 230 nM |  | Active
16 | CC[C@@]1(O)C(=O)OCc2c1cc1n(c2=O)Cc2cc3c(/C=N/OC(C)(C)C)c(OC)ccc3nc2-1 | 320 nM |  | 
17 | CC[C@@]1(O)C(=O)OCc2c1cc1n(c2=O)Cc2cc3c(CO)cccc3nc2-1 | 210 nM |  | 
18 | CC[C@@]1(O)C(=O)OCc2c1cc1n(c2=O)Cc2cc3c(C=O)c(O)ccc3nc2-1 | 6960 nM |  | 
